# According to article PMC5741288 (Pain Reports, 2016):
# How the values were obtained:
# [1] = Oral body temperature and Emax model vs plasma concentration; format: in vivo, healthy men; conditions: for Mean maximum body temperature: part 2
# In short: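 Oral temperature was recorded as a safety measure in healthy men after single oral tablet doses (part 1: 1–225 mg; part 2: 10, 50 mg, placebo). The maximum value was summarised per dose. An Emax model with baseline effect E0, Emax and EC50 related body temperature to plasma concentration of the test compound.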
# [2] = Plasma pharmacokinetics after single oral dose; format: in vivo, healthy men; conditions: for Tmax / half-life: male, human, plasma; for Tmax: Median tmax
# In short: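 After a fast of at least 10 h, single oral tablets were given semirecumbent with 240 mL water (part 1: 1–225 mg; part 2: 10, 50 mg). Plasma was assayed by validated LC-MS/MS over 1–1000 ng/mL (LLOQ 1 ng/mL). Noncompartmental analysis used actual times. Cmax and tmax were taken by inspection, t1/2 = 0.693/λz, CL/F = dose/AUC∞, and Vz/F = D/(λz × AUC∞).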
# [3] = cited from earlier work
# heat-evoked pain = format: in vivo, healthy men
# In short: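 In part 1 (single oral tablets, 1–225 mg, or placebo), heat pain detection and tolerance were measured with a 9 × 9 mm Peltier thermode on the volar forearm, to a 52 °C cutoff. Cold and von Frey mechanical pain thresholds were added in part 1b, with ratings on a 0–11 scale. Testing ran predose, 4 and 8 h, days 2, 4 and 6, and follow-up.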
# QTcF interval = format: in vivo, healthy men
# [4] = part 1, vs plasma concentration
smiles,measurement,setting,value
"CC(C)(O)c1ccccc1-c1ccc2[nH]c(/C=C/c3ccc(C(F)(F)F)cc3)nc2c1 [JNJ-39439335, trans-2-(2-{2-[2-(4-Trifluoromethyl-phenyl)-vinyl]-1H-benzimidazol-5-yl}-phenyl)-propan-2-ol]",EC50,"[1]; Homo sapiens, po, read-out: EC50, body temperature Emax model",0.0327 µg/mL
same,Participants with body temperature ≥39°C,"[1]; part 1, 120-mg, approximately 11-hour postdose",1 participant
same,"E0, body temperature Emax model",[1]; [4],36.6 °C
same,"Emax, body temperature Emax model",[1]; [4],37.6 °C
same,Mean maximum body temperature,[1]; 10 mg,37.9 °C
same,Mean maximum body temperature,[1]; 50 mg,38.0 °C
same,"Dose proportionality of exposure (Cmax, AUC∞)",[2]; doses of 1 to 225 mg,less than dose-proportional increase in exposure
same,Tmax,"[2]; oral, 50 mg, part 2, 10 and 50 mg, tablet, fasted",~3 h
same,half-life,"[2]; oral, Mean elimination half-life, part 1, doses of 1 to 225 mg",29.9 to 85.9 h
same,Tmax,"[2]; oral, across the dose range administered (discussion)",2 to 4.5 h
same,Tmax,"[2]; oral, part 1, doses of 1 to 225 mg, tablet, fasted",2.02 to 4.44 h
same,half-life,"[2]; po, Terminal phase half-life, single oral doses",30 to 86 h
same,Safety margins in 4-week toxicology studies,[3]; rat and dog,acceptable safety margins
same,AUC24h at the no-observed-adverse-effect level dose,"[3]; rat, most sensitive animal species","10,700 ng·h·mL^−1"
same,"Heat pain detection threshold, heat pain tolerance, and heat pain latency",heat-evoked pain; effect of treatment,"clear, consistent dose-related increases"
same,Mechanical pain detection threshold,heat-evoked pain; healthy human participants (discussion),no effect
same,Dose levels at which mean HPT increased from predose to postdose,heat-evoked pain; part 1,≥ 2 mg
same,Doses at which most participants reached the HPD cutoff temperature (52°C),heat-evoked pain; part 1,≥ 30 mg
same,Cold pain detection threshold,"heat-evoked pain; part 1b, 15- to 225-mg dose range",No clear separation from placebo and no clear dose-related effect
same,Mean heat pain latency,"heat-evoked pain; part 1b, all dose levels tested (15 to 225 mg), predose to postdose",Increases in mean heat pain latency values
same,Participants with increase in QTcF of >30 milliseconds or QTcF >450 milliseconds,QTcF interval; either part of the study,No participant
same,Participants with QTcF interval shortening of >30 milliseconds vs baseline,"QTcF interval; part 1, 10 mg dose group",2 n
same,Participants with QTcF interval shortening of >30 milliseconds vs baseline,"QTcF interval; part 1, 15 mg dose group",3 n
same,Participants with QTcF interval shortening of >30 milliseconds vs baseline,"QTcF interval; part 1, 120 mg dose group",2 n
same,Participants with QTcF interval shortening of >30 milliseconds vs baseline,"QTcF interval; part 1, 225 mg dose group",2 n
same,Participants with QTcF interval shortening of >30 milliseconds vs baseline,"QTcF interval; part 1, all JNJ-39439335 doses",9 participants
same,Participants with QTcF interval shortening of >30 milliseconds vs baseline,"QTcF interval; part 2, 50 mg",4 participants
